Source: publication PMC12749109 (Nature Communications, 2025)
“Also recorded” adds a separate entry of the source. Where two headings read alike, the source gives them in different places.

Assays:
[1] = system: Caco2 cells; assay: RT-qPCR cytokine expression, Caco2 cell inflammation model with GALR antagonists; type: cell-based, human; details: Caco-2 inflammation model, IL-1β + TNF-α
[2] = system: DSS-induced colitis; assay: DSS-induced colitis with M871 or SNAP37889 ± cGAL53, overall; type: in vivo; details: mouse, 3% DSS; antagonist 10 nmol/mouse + cGAL53 3 μM
In short: (§1)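 Male C57BL/6 mice (20 ± 2 g, 7–8 weeks) received 3% DSS with daily i.p. test peptide (3 μM). A GALR2 or GALR3 antagonist (10 nmol/mouse, in 10% DMSO/40% PEG 300/30% Tween-20/20% saline) was given 30 min before each peptide dose. Controls followed the standard DSS protocol.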

[3] = system: DSS-induced colitis; assay: DSS-induced colitis with M871 or SNAP37889 ± cGAL29, overall; type: in vivo; details: mouse
In short: as §1

[4] = system: ZO-1, occludin; assay: IHC of ZO-1 and occludin in colon, DSS-induced colitis, wild-type mice; type: in vivo; details: mouse colon, 3% DSS, peptide 3 μM daily i.p.
In short: (§2)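 Colon sections from DSS-treated mice were incubated overnight at 4 °C with anti-ZO-1 (1:1000) or anti-occludin (1:200), then HRP-conjugated secondary antibody. Signal was developed with DAB, sections counterstained with hematoxylin, and staining quantified by image analysis.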

[5] = system: GALR2; assay: Tango and BRET β-arrestin2 recruitment; type: cell-based
In short: (§3)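 Tango assay used HTLA cells, a HEK293T line expressing a tTA-dependent luciferase reporter and β-arrestin2, transfected with GALR plasmid (2 μg). Test peptide in serum-free DMEM was added 36 h post-transfection for 12 h, then luciferase activity was measured. Mean ± SD.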

[6] = system: GALR1; assay: NFAT-luc luciferase; type: cell-based; details: HEK293, GALR1, luciferase, 12 h
In short: (§4)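 HEK293 cells were transfected (Lipofectamine) with empty pcDNA3.1 or GALR plasmid (2 μg) plus CRE, NFAT-RE or SRE luciferase reporter. After 36 h, medium was replaced with serum-free medium containing test peptide, diluted in DMEM from a 1 mM water stock, for 12 h. Luciferase was read 48 h post-transfection. Technical triplicate; mean ± SD; 37 °C, 5% CO2.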

[7] = system: colon transcriptome; assay: RNA-seq of colon tissue, DSS-induced colitis mice; type: in vivo; details: mouse colon
In short: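 Total RNA was extracted from mouse colon with Trizol, sequenced on BGIseq500 and mapped to the mouse genome. Data were analysed in R and reported as mean ± SEM.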

[8] = system: GALR2; assay: CRE-luc luciferase; type: cell-based; details: HEK293, GALR2, luciferase, 12 h
In short: as §4

[9] = system: GALR2b; assay: Tango β-arrestin2 recruitment, HTLA cells; type: cell-based, chicken
In short: as §3

[10] = system: DSS-induced intestinal inflammation; type: in vivo, chicken; details: chicken, 4% DSS oral gavage, daily i.p. peptide
In short: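 Forty 21-day-old male yellow-feathered broilers were split into control, DSS and two peptide groups under 24 h light, with free food and water. DSS groups were gavaged with […] of 4% DSS daily from day 21 to 29. Treated birds got 100 μL of 50 μM peptide i.p. daily. TNF-α, IL-1β and IL-6 were measured by ELISA in jejunum/ileum homogenates (1:9 w/v ice-cold PBS, pH 7.4; 5000 × g, 10 min, 4 °C).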

[11] = system: GALR2; assay: NFAT-luc luciferase; type: cell-based; details: HEK293, GALR2, luciferase, 12 h
In short: as §4

[12] = system: GALR3; assay: CRE-luc luciferase; type: cell-based; details: HEK293, GALR3, luciferase, 12 h
In short: as §4

[13] = system: GALR3; assay: NFAT-luc luciferase; type: cell-based; details: HEK293, GALR3, luciferase, 12 h
In short: as §4

[14] = system: DSS-induced colitis; assay: H&E histology/HAI and endoscopy, DSS-induced colitis, wild-type mice; type: in vivo; details: mouse, 3% DSS, peptide 3 μM daily i.p.
In short: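 Colons from mice given 3% DSS (8 days) and daily i.p. test peptide (3 μM) were fixed in 4% paraformaldehyde, paraffin-embedded, sectioned and H&E-stained. Sections were scored for epithelial damage, inflammatory infiltration, crypt loss and ulceration; n = 6/group.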

[15] = system: Gnaq; assay: 2% DSS colitis in Gnaq cKO mice, overall; type: in vivo, mouse; details: Gnaq cKO (gut epithelial) mice, vs AAV control mice
In short: (§5)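 Male Arrb2fl/fl or Gnaqfl/fl mice (7–8 weeks) were fasted overnight, anaesthetised, and given 100 μL AAV8-Vil-cre or AAV8-Vil-null (1E+11 vg/mL) by catheter 4 cm into the colon. One week later they received 2% DSS in drinking water for 7 days. Read-outs were body weight, DAI, colon length, H&E, serum IL-6/IL-1β ELISA, and colonic Il6/Tnf/Il1b/Tgfb1/Tjp1/Ocln mRNA.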

[16] = system: DSS-induced colitis; assay: DSS-induced colitis in wild-type mice, overall therapeutic efficacy; type: in vivo, mouse; details: for alleviation of colitis / intestinal inflammation, overall: chicken and mouse colitis models, overall statement
[17] = system: GALR1; assay: Tango β-arrestin2 recruitment, HTLA cells; type: cell-based
In short: as §3

[18] = system: GALR3; assay: DSS-induced colitis in Galr3-KO mice, overall; type: in vivo, mouse; details: 3% DSS, cGAL53 3 μM
[19] = system: GALR2; assay: SRE-luc luciferase; type: cell-based; details: HEK293, GALR2, luciferase, 12 h
In short: as §4

[20] = system: DSS-induced colitis; assay: DSS-induced colitis, female mice, overall therapeutic efficacy; type: in vivo, mouse; details: female C57BL/6 mice, 2.5% DSS, peptide 3 μM daily i.p.
In short: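 Female C57BL/6 mice (9–10 weeks, 20 ± 2 g) were randomised into four groups and given 2.5% DSS in drinking water ad libitum for 8 days, with daily i.p. test peptide (3 μM). Body weight was recorded daily. Colon length was measured after sacrifice, and distal colon was fixed in 4% formalin.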

[21] = system: GALR3; assay: Tango β-arrestin2 recruitment, HTLA cells; type: cell-based
In short: as §3

[22] = system: GALR2; assay: G protein versus β-arrestin2 signaling bias at GALR2; type: cell-based
[23] = system: GALR2; assay: DSS-induced colitis in Galr2-KO mice, overall; type: in vivo, mouse; details: Galr2-KO mice (or GALR2 inhibition where stated), cGAL53 3 μM
[24] = system: TNBS-induced colitis; assay: TNBS-induced colitis in C57BL/6 mice, overall therapeutic efficacy; type: in vivo, mouse; details: TNBS intrarectal, peptide 3 μM
In short: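 Male C57BL/6 mice (8–12 weeks) under 1.5% isoflurane received 100 μL of 2.5% TNBS (5% TNBS in water mixed 1:1 with ethanol) into the colon lumen. Controls received 50% ethanol only. Test peptide was given at 3 μM. Weight was monitored daily, and mice were killed 72 h after induction for colon length and histology; n = 6/group.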

[25] = system: ZO-1, occludin; assay: IHC of ZO-1 and occludin in colon, Galr2-KO mice; type: in vivo, mouse; details: DSS, compared with Galr2 KO-DSS group
In short: as §2

[26] = system: GALR1; assay: CRE-luc luciferase; type: cell-based; details: HEK293, GALR1, luciferase, 12 h
In short: as §4

[27] = system: GALR1; assay: SRE-luc luciferase; type: cell-based; details: HEK293, GALR1, luciferase, 12 h
In short: as §4

[28] = system: ARRB2; assay: 2% DSS colitis in Arrb2 cKO mice, overall; type: in vivo, mouse; details: Arrb2 cKO (gut epithelial) mice, vs AAV control mice
In short: as §5

[29] = Tolerability of peptide alone in healthy male mice, overall; type: in vivo, mouse; details: daily i.p. for six consecutive days
In short: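 Healthy male mice received daily i.p. test peptide for six consecutive days alongside a saline-injected control group. Body weight, water intake, food intake and colon length were recorded.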

[30] = system: GALR3; assay: SRE-luc luciferase; type: cell-based; details: HEK293, GALR3, luciferase, 12 h
In short: as §4

[31] = system: mGALR2 mutants; assay: Tango β-arrestin2 recruitment, binding-site mutants; type: cell-based, mouse
[32] = system: Caco2 cells; assay: RT-qPCR cytokine expression, Caco2 cell inflammation model; type: cell-based, human; details: IL-1β + TNF-α
[33] = system: intestinal barrier; assay: FD4 intestinal permeability, Galr2-KO mice; type: in vivo, mouse; details: Galr2-deficient mice, DSS
In short: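 Mice were fasted 12 h before and during the test, then gavaged with FITC-dextran FD4 (25 mg/mL in 0.05 M PBS) at 20 mL/kg. Plasma was collected 3 h later, diluted 1:2 in PBS, and fluorescence read at excitation 490 nm / emission 520 nm.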

## O=C1C(=Nc2cccc(C(F)(F)F)c2)c2ccccc2N1c1ccccc1 [SNAP37889]
[1]
  block of anti-inflammatory effect of cGAL53 by antagonist: not by SNAP37889
[2]
  effect of antagonist on ability of cGAL53 to alleviate colitis: cGAL53 was still effective in treating colitis symptoms in mice
[3]
  effect of antagonist on therapeutic efficacy of cGAL29: exerted inhibitory effects on the therapeutic efficacy of cGAL29

## GWTLNSAGYLLGPRRIDHLLMIKEMPIARGREEAPGA-YAVDNHRSFNDKHGFT-NH2 [cGAL53]
[4]
  ZO-1 and occludin protein and mRNA levels: markedly enhanced
[5]
  ARRB2 (β-arrestin2) recruitment: significantly enhanced; also recorded: preferentially activated ARRB2
[6]
  Gq (NFAT-luc) activation: not GALR1
[7]
  DSS-changed pathways (KEGG): significantly modulated
  expression levels of immune-related genes: significantly reduced
[7]; compared to cGAL29
  inflammation-related pathways (GSVA): significantly greater reductions
[8]
  Gs (CRE-luc) activation: can activate; also recorded: activated
[9]
  ARRB2 (β-arrestin2) recruitment: significantly enhanced
[10]
  IBD-related symptoms in DSS-treated chickens: ameliorated IBD-related symptoms in chickens, manifested as reductions of body weight loss, intestinal bleeding points and tissue damage
[10]; listed as GAL53
  IBD-related symptoms in DSS-treated chickens: superior therapeutic efficacy
[11]
  Gq (NFAT-luc) activation: can activate; also recorded: activated
[12]
  Gs (CRE-luc) activation: can activate
[13]
  Gq (NFAT-luc) activation: can activate
[14]
  endoscopic and colon tissue damage scores: most pronounced improvements
[15]
  ability to alleviate weight loss, colon shortening, intestinal damage, inflammation: significantly reduced
[16]; WT mice, 3% DSS, cGAL53 3 μM
  colitis symptoms: significant improvement in colitis symptoms
[16]
  alleviation of colitis / intestinal inflammation, overall: superior therapeutic efficacy compared to the conserved GAL29 peptide; also recorded: superior protective effects against DSS-induced inflammation in both chickens and mice; also recorded: alleviates colitis-associated weight loss, colon shortening, bleeding, and inflammation in both chickens and mice; also recorded: greater therapeutic efficacy in treating intestinal inflammation in chickens and mice
[16]; listed as GAL53
  alleviation of colitis / intestinal inflammation, overall: superior protective effects against intestinal inflammation in birds and mammals; also recorded: exerts protective effects in chemical models of IBD
[16]; listed as chicken GAL53
  alleviation of colitis / intestinal inflammation, overall: superior efficacy over the conserved GAL29
[16]; mouse, 3% DSS in drinking water, peptide 3 μM daily i.p.
  DSS-induced body weight reduction, colon shortening and DAI increase: superior therapeutic efficacy over the shorter galanin variants (cGAL29 and hGAL30); also recorded: superior therapeutic efficacy in mouse colitis compared to cGAL29
[17]
  ARRB2 (β-arrestin2) recruitment: significantly enhanced
[18]
  colitis symptoms: significant improvement in colitis symptoms
[19]
  Gi (SRE-luc) activation: can activate; also recorded: activated
[20]
  therapeutic effect in female mice with DSS-induced colitis: superior therapeutic benefits
[21]
  ARRB2 (β-arrestin2) recruitment: significantly enhanced
[22]
  bias at GALR2: β-arrestin2- biased agonizts of GALR2
[22]; GALR2, overall statement
  G protein activation / ARRB2 recruitment via GALR2: significantly enhances the recruitment of ARRB2 to GALR2
[23]
  colitis symptoms / effects of cGAL53: abolished in Galr2-deficient mice; also recorded: did not exhibit any change; also recorded: completely abolishes the effects of cGAL53
[24]
  TNBS-induced colitis (colon length, histopathological damage): more effective than cGAL29, nearly reversing the colon length and histopathological damage
[25]
  expression of ZO-1 and occludin: did not increase
[26]
  Gs (CRE-luc) activation: not GALR1
[27]
  Gi (SRE-luc) activation: not GALR1
[28]
  therapeutic effects (weight loss, colon shortening, intestinal damage, inflammation): significantly diminished; also recorded: negated the therapeutic effects
[29]
  body weight, water and food intake, colon length (tolerability): neither peptide affected body weight, water, and food intake, nor colon length, indicating good tolerability
[30]
  Gi (SRE-luc) activation: can activate
[31]
  β-arrestin2 recruitment after mutation of predicted unique binding sites: affected
[32]
  concentration giving (similar) anti-inflammatory effect: 0.1 µM
[32]; RT-qPCR
  expression of Il6, Il23 and Tgfb1 induced by IL-1β and TNF-α: reduced
[33]
  circulating FD4 tracer levels: remained unchanged
